Experimental data: ChEMBL document CHEMBL3351634, “Novel sulfonamides bearing pyrrole and pyrrolopyrimidine moieties as carbonic anhydrase inhibitors: Synthesis, cytotoxic activity and molecular modeling” (Eur J Med Chem, 2014)
pIC50, pKi: −log10 of the molar value.

Assays:
MCF7 [1] = assay: Cytotoxicity against human MCF7 cells after 48 hrs by sulforhodamine-B assay; settings: MCF7, 48 h
Carbonic anhydrase 9 = Carbonic anhydrase 9 (Homo sapiens, UniProt Q16790); assay: Inhibition of human recombinant carbonic anhydrase 9 preincubated for 15 mins by stopped-flow CO2 hydrase assay
MCF7 [2] = assay: Cytotoxicity against human MCF7 cells assessed as cell survival at 25 uM after 48 hrs by sulforhodamine-B assay; assay type: functional; settings: MCF7, 48 h, read-out: Survival
How it was run: (§1)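 Cells plated at 10⁴ per well and left 24 h to attach, then exposed for 48 h at 37 °C under 5% CO₂, with triplicate wells per concentration. Cells were fixed, washed and stained 30 min with 0.4% (wt/vol) SRB in 1% acetic acid. Unbound dye was removed with four 1% acetic acid washes and bound stain recovered in Tris-EDTA. Colour was read on an ELISA reader and expressed as surviving fraction.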

MCF7 [3] = assay: Cytotoxicity against human MCF7 cells assessed as cell survival at 50 uM after 48 hrs by sulforhodamine-B assay; assay type: functional; settings: MCF7, 48 h, read-out: Survival; how it was run: as §1
MCF7 [4] = assay: Cytotoxicity against human MCF7 cells assessed as cell survival at 10 uM after 48 hrs by sulforhodamine-B assay; assay type: functional; settings: MCF7, 48 h, read-out: Survival; how it was run: as §1
MCF7 [5] = assay: Cytotoxicity against human MCF7 cells assessed as cell survival at 100 uM after 48 hrs by sulforhodamine-B assay; assay type: functional; settings: MCF7, 48 h, read-out: Survival; how it was run: as §1
Carbonic anhydrase 2 = Carbonic anhydrase 2 (Homo sapiens, UniProt P00918); assay: Inhibition of human recombinant carbonic anhydrase 2 preincubated for 15 mins by stopped-flow CO2 hydrase assay
Carbonic anhydrase 1 = Carbonic anhydrase 1 (Homo sapiens, UniProt P00915); assay: Inhibition of human recombinant carbonic anhydrase 1 preincubated for 15 mins by stopped-flow CO2 hydrase assay
Chain of Carbonic anhydrase 1 (P00915 whole entry): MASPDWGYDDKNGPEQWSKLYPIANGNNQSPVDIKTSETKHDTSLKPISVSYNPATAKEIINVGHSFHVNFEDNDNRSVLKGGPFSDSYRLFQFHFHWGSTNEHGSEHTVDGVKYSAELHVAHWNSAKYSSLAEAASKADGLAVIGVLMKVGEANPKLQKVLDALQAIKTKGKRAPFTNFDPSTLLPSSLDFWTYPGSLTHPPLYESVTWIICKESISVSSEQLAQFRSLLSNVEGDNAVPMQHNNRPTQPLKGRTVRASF

Row | Compound | pIC50 (MCF7 [1]) | pKi (Carbonic anhydrase 9) | viability at 25 µM (MCF7 [2]) [%] | viability at 50 µM (MCF7 [3]) [%] | viability at 10 µM (MCF7 [4]) [%] | viability at 100 µM (MCF7 [5]) [%] | pKi (Carbonic anhydrase 2) | pKi (Carbonic anhydrase 1)
1 | N#Cc1c(-c2ccc(Br)cc2)cn(-c2ccc(S(N)(=O)=O)cc2)c1N | 5.12 | – | – | – | – | – | – | –
2 | N#Cc1c(-c2ccc(Br)cc2)cn(-c2ccc(S(N)(=O)=O)cc2)c1NC(=S)Nc1ccccc1 | 5.14 | 7.20 | 23.5 | 22.7 | 30.8 | 21.7 | – | –
3 | N#Cc1c(-c2ccc(Br)cc2)cn(-c2ccc(S(N)(=O)=O)cc2)c1NC(=S)Nc1ccc(I)cc1 | 5.09 | 6.34 | 29 | 28.1 | 31.2 | 28.8 | – | –
4 | Cc1ccc(-n2c(=S)[nH]c3c(c(-c4ccc(Br)cc4)cn3-c3ccc(S(N)(=O)=O)cc3)c2=N)cc1 | 5.19 | – | 24.2 | 22.9 | 25 | 24.5 | – | –
5 | N#Cc1c(-c2ccc(Br)cc2)cn(-c2ccc(S(N)(=O)=O)cc2)c1NC(=O)c1ccc(Br)cc1 | 5.12 | – | 32.7 | 24.9 | 35.8 | 25.4 | – | –
6 | NS(=O)(=O)c1ccc(-n2cc(-c3ccc(Br)cc3)c3c(=S)[nH]c(=S)[nH]c32)cc1 | 5.12 | 8.15 | 29.4 | 21.9 | 33.7 | 22.5 | – | –
7 | N#Cc1c(-c2ccc(Br)cc2)cn(-c2ccc(S(N)(=O)=O)cc2)c1NC(=S)Nc1ccc([N+](=O)[O-])cc1 | 5.09 | 7.06 | 27.6 | 25.5 | 28 | 26 | – | –
8 | Cc1ccc(S(=O)(=O)Nc2c(C#N)c(-c3ccc(Br)cc3)cn2-c2ccc(S(N)(=O)=O)cc2)cc1 | 5.12 | 6.77 | 27.1 | 22.2 | 32.4 | 21.4 | – | –
9 | N#Cc1c(-c2ccc(Br)cc2)cn(-c2ccc(S(N)(=O)=O)cc2)c1NS(=O)(=O)c1ccccc1 | 5.15 | 6.07 | 29 | 20.2 | 27.2 | 23.2 | – | –
10 | Nc1nc(=S)[nH]c2c1c(-c1ccc(Br)cc1)cn2-c1ccc(S(N)(=O)=O)cc1 | 5.19 | 7.37 | 25.5 | 19.9 | 23.1 | 25 | – | –
11 | N#Cc1c(-c2ccc(Br)cc2)cn(-c2ccc(S(N)(=O)=O)cc2)c1NC(=S)Nc1ccc(Br)cc1 | 5.09 | – | 28 | 27.7 | 29.8 | 29 | – | –
12 | COc1ccc(NC(=S)Nc2c(C#N)c(-c3ccc(Br)cc3)cn2-c2ccc(S(N)(=O)=O)cc2)cc1 | 5.15 | – | 26.3 | 24.9 | 26.2 | 21.7 | – | –
13 | CC(=O)CC(=O)Nc1c(C#N)c(-c2ccc(Br)cc2)cn1-c1ccc(S(N)(=O)=O)cc1 | 5.09 | 8.26 | 28.2 | 28 | 29 | 29.1 | – | –
14 | N#Cc1c(-c2ccc(Br)cc2)cn(-c2ccc(S(N)(=O)=O)cc2)c1NC(=S)Nc1ccc(Cl)cc1 | 5.09 | 7.04 | 25.7 | 26 | 28.8 | 29 | – | –
15 | NS(=O)(=O)c1ccc(-n2cc(-c3ccc(Br)cc3)c3c(=O)n(C(=O)c4ccc(Cl)cc4)c(-c4ccc(Cl)cc4)nc32)cc1 | 4.88 | 6.31 | 29.3 | 20.1 | 54.9 | 29.5 | < 5.00 | < 5.00
16 | Cc1nc(S)c2c(-c3ccc(Br)cc3)cn(-c3ccc(S(N)(=O)=O)cc3)c2n1 | 5.17 | 8.27 | 21.8 | 19.8 | 23.6 | 23.1 | – | –
17 | Nc1nc(=O)[nH]c2c1c(-c1ccc(Br)cc1)cn2-c1ccc(S(N)(=O)=O)cc1 | 5.17 | 7.61 | 27.6 | 20.3 | 27 | 23.8 | – | –
18 | C/C(S)=N/c1c(C#N)c(-c2ccc(Br)cc2)cn1-c1ccc(S(N)(=O)=O)cc1 | 5.09 | 8.22 | 31.2 | 30 | 33 | 29.9 | – | –
19 | N#Cc1c(-c2ccc(Br)cc2)cn(-c2ccc(S(N)(=O)=O)cc2)c1NC(=S)Nc1ccc(S(N)(=O)=O)cc1 | 5.09 | 7.29 | 29.1 | 25.5 | 31.1 | 27.6 | – | –
20 | NS(=O)(=O)c1ccc(-n2cc(-c3ccc(Br)cc3)c3c(=O)n(C(=O)c4ccccc4)c(-c4ccccc4)nc32)cc1 | 5.09 | 8.19 | 31.8 | 28.4 | 36.6 | 26.8 | – | < 5.00
